Data reported in ChEMBL document CHEMBL1144585, “Synthesis and evaluation of N-acetyl-L-tyrosine based compounds as PPARalpha selective activators” (Eur J Med Chem, 2007).

What was measured:
[1] = biological target: T1, Peroxisome proliferator-activated receptor alpha (Homo sapiens) (UniProt Q07869); experiment: Agonist activity at human recombinant PPARalpha at 50 uM by GAL4 transactivation assay relative to control; format: functional
T1 sequence (whole entry): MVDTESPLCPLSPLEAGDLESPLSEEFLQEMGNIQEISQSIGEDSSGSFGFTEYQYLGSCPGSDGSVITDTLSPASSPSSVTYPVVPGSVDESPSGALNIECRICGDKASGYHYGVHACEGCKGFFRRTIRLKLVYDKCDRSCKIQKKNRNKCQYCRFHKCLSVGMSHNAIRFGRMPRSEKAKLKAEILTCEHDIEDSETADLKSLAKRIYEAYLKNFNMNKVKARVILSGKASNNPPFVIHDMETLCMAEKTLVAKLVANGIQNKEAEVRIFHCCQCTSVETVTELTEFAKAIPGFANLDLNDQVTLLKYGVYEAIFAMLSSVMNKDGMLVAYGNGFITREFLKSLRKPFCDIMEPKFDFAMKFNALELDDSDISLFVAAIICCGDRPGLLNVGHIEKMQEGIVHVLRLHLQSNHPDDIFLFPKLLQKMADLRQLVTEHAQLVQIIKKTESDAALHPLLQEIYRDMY
Summary of the method: (§1)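 Cell-based transcription assay: cells transfected with a GAL4–PPAR chimeric receptor expression plasmid, with luciferase gene activation as the read-out. PPARα was tested at 50 µM against WY 14,643 as the reference. PPARγ was tested at 30 µM against rosiglitazone as the reference. Values are fold activation at the same concentration.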

[2] = biological target: T2, Peroxisome proliferator-activated receptor gamma (Homo sapiens) (UniProt P37231); experiment: Agonist activity at human recombinant PPARgamma at 30 uM by GAL4 transactivation assay relative to control; format: functional; summary of the method: as §1
T2 sequence (whole entry): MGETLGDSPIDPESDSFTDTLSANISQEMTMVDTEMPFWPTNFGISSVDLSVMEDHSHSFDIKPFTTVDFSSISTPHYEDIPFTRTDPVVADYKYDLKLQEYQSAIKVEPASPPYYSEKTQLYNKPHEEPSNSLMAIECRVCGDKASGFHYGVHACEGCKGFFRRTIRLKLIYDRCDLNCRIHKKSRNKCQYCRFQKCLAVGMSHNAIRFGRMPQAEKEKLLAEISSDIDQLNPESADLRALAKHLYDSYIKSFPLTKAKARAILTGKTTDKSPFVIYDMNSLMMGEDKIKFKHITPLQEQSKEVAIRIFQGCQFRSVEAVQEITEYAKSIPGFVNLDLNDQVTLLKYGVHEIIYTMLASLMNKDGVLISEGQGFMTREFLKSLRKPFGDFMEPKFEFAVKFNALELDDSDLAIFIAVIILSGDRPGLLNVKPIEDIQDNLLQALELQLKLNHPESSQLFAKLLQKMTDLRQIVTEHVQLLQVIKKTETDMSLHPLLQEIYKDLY

Row | Structure (SMILES) | Fold change [1] | Fold change [2]
1 | CCOC(=O)[C@H](Cc1ccc(OCc2ccc(Cl)cc2)cc1)NC(C)=O | 2 | 1
2 | CC(=O)N[C@@H](Cc1ccc(OCc2ccc(Cl)cc2)cc1)C(=O)O | 3 | 1.9
3 | CCOC(=O)[C@H](Cc1ccc(OCCn2c3ccccc3c3ccccc32)cc1)NC(C)=O | 1.6 | 5.4
4 | Cc1cccc(Nc2cc(Cl)nc(SCC(=O)O)n2)c1C | 4.2 | 
5 | CC(=O)N[C@@H](Cc1ccc(OCCn2c3ccccc3c3ccccc32)cc1)C(=O)O | 3.4 | 4.2
6 | CCOC(=O)[C@H](Cc1ccc(OCc2ccc(OC)cc2)cc1)NC(C)=O | 2.4 | 1.3
7 | CCN(CCOc1ccc(C[C@H](NC(C)=O)C(=O)O)cc1)c1cccc(C)c1 | 3.2 | 1.4
8 | CC(=O)N[C@@H](Cc1ccc(OCCOc2ccc(C(=O)c3ccc(Cl)cc3)cc2)cc1)C(=O)O | 4.6 | 2.4
9 | CC(=O)N[C@@H](Cc1ccc(OCCC(=O)Nc2ccccc2C(F)(F)F)cc1)C(=O)O | 2.5 | 1.2
10 | CC(=O)N[C@@H](Cc1ccc(OCc2c3ccccc3cc3ccccc23)cc1)C(=O)O | 3.1 | 1.3
11 | CCOC(=O)[C@H](Cc1ccc(OCCOc2ccc(C(=O)c3ccc(Cl)cc3)cc2)cc1)NC(C)=O | 3.3 | 0.9
12 | CN(CCOc1ccc(CC2SC(=O)NC2=O)cc1)c1ccccn1 (stereo not given) |  | 27.2
13 | COc1ccc(COc2ccc(C[C@H](NC(C)=O)C(=O)O)cc2)cc1 | 4.4 | 5.4
14 | CCOC(=O)[C@H](Cc1ccc(OCc2c3ccccc3cc3ccccc23)cc1)NC(C)=O | 2.3 | 0.8
15 | CCOC(=O)[C@H](Cc1ccc(OCCC(=O)Nc2ccccc2C(F)(F)F)cc1)NC(C)=O | 1 | 1.8
16 | CCOC(=O)[C@H](Cc1ccc(OCCN(CC)c2cccc(C)c2)cc1)NC(C)=O | 2.9 | 1.1
